Reference: ChEMBL document CHEMBL1955744, “Bis-pyrrolyl-tetrazolyl derivatives as hybrid polar compounds: A case of lipophilic functional bioisosterism with bis-acetamides” (2012)
Active and inactive are the calls of the source. The rule behind the calls is not given here.

Experiments:
[1] = Upregulation of beta-major globin gene expression in MEL cells at 5 mM after 24 to 96 hrs by RT-PCR analysis; type: functional, cell-based; settings: Mus musculus
In short: (§1)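 MEL cells were treated with 10^-4 M agent or 5 mM HMBA for 0, 24, 48, 72 and 96 h, with untreated cells as control. Cells were washed in PBS. Total cytoplasmic RNA (1 µg/reaction) was extracted by acid guanidinium thiocyanate-phenol-chloroform and run in one-step RT-PCR: 50 °C 30 min, 94 °C 2 min, then 30 cycles of 94/58/72 °C, then 72 °C 10 min. β-major globin primers were used with β-actin as internal control.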

MEL [2] = test: Induction of cell differentiation in MEL cells assessed as hemoglobin accumulation at 5 mM by after 24 to 96 hrs by spectrophotometry; type: functional, cell-based; settings: Mus musculus
In short: (§2)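 MEL cells (1.0 x 10^5 cells/mL, DMEM/10% FBS/1% PS, 37 °C, 5% CO2) were treated with 10^-4 M agent or 5 mM HMBA, alongside untreated controls. Total cellular Hb was measured spectrophotometrically in samples taken over a 24–96 h time course.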

[3] = Growth inhibition of MEL cells at 0.01 to 100 uM after 48 hrs relative to control; type: functional, Mus musculus
In short: (§3)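 MEL cells seeded at 1.0 x 10^5 cells/mL in DMEM with 10% v/v FBS and 1% PS, 37 °C, 5% CO2. Agents dissolved in DMSO (final DMSO below 0.5% v/v) and tested at 0.01–100 µM for 48 h. Cells counted by Neubauer hemocytometer. Growth given as percentage of untreated control.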

MEL [4] = test: Growth inhibition of MEL cells after 48 hrs; type: functional, cell-based; settings: Mus musculus; in short: as §3
[5] = Induction of cell differentiation in MEL cells at 100 uM after 96 hrs by benzidine staining; type: functional, Mus musculus
In short: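 MEL cells were seeded at 1.0 x 10^5 cells/mL in DMEM with 10% FBS and 1% PS at 37 °C, 5% CO2, then exposed to 100 µM agent in DMSO (final DMSO below 0.5% v/v) for 96 h. HMBA 5 mM served as positive control. Hb-producing cells were scored by benzidine-H2O2 staining and reported as percentage benzidine-positive.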

MEL [6] = test: Induction of cell differentiation in MEL cells assessed as hemoglobin accumulation at 0.1 mM by after 24 to 96 hrs by spectrophotometry; type: functional, cell-based; settings: Mus musculus; in short: as §2
[7] = Growth inhibition of MEL cells at 0.1 mM after 96 hrs; type: functional; settings: Mus musculus, read-out: GI
In short: (§4)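 Exponentially growing MEL cells (1.0 x 10^5 cells/mL, DMEM/10% FBS/1% PS, 37 °C, 5% CO2) were exposed to 10^-4 M agent in DMSO. Untreated cultures served as control and HMBA 5 mM as reference. Samples were removed at various intervals up to 96 h and counted by hemocytometer. Growth was expressed as absolute number or as percentage of control.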

[8] = Upregulation of beta-major globin gene expression in MEL cells at 0.1 mM after 24 to 96 hrs by RT-PCR analysis; type: functional, cell-based; settings: Mus musculus; in short: as §1
MEL [9] = test: Growth inhibition of MEL cells at 0.1 mM; type: functional, cell-based; settings: Mus musculus, TDE = time-dependent effect; in short: as §4

With `CC(=O)NCCCCCCNC(C)=O` as the molecule, how does the Activity [1] read?
Its Activity is “Active”.

And the Activity (MEL [2])?
The Activity was “Active”.

Which results are given for `c1ccn(-c2nnn(Cc3ccc(Cn4nnc(-n5cccc5)n4)cc3)n2)c1`?
growth inhibition (GI) [3]: 30%; growth inhibition (GI) (MEL [4]): Dose-dependent effect; Activity [5]: 5%

With `c1ccn(-c2nnn(CCCCCCCn3nnc(-n4cccc4)n3)n2)c1` as the molecule, how does the “growth inhibition (GI)” value [3] read?
The value was 30%.

What about the “growth inhibition (GI)” value (MEL [4]) of the same molecule?
Its value is “Dose-dependent effect”.

And the Activity [5]?
Its Activity is 5%.

With `CNC(=O)c1cccn1-c1nnn(CCCCCCn2nnc(-n3cccc3C(=O)NC)n2)n1` as the molecule, how does the “growth inhibition (GI)” value [3] read?
Its value is 30%.

What about the “growth inhibition (GI)” value (MEL [4]) of the same molecule?
Its value is “Dose-dependent effect”.

What about the Activity [5] of the same molecule?
The Activity was 5%.

What does the source list for `c1ccn(-c2nnn(CCCCCn3nnc(-n4cccc4)n3)n2)c1`?
growth inhibition (GI) [3]: 30%; growth inhibition (GI) (MEL [4]): Dose-dependent effect; Activity [5]: 5%

Which Activity (MEL [6]) does the source give for `c1ccn(-c2nnn(CCCCCCn3nnc(-n4cccc4)n3)n2)c1` here?
Its Activity is “Active”.

What about the inhibition of growth at 100 µM [7] of the same molecule?
Its inhibition of growth at 100 µM is > 75%.

And the “growth inhibition (GI)” value [3]?
The value was 30%.

And the “growth inhibition (GI)” value (MEL [4])?
The value was “Dose-dependent effect”.

And the Activity [8]?
The Activity was “Active”.

What about the “growth inhibition (GI)” value (MEL [9]) of the same molecule?
Its value is “tde”.

And the Activity [5]?
Its Activity is 30%.
